Assay results published in PubChem BioAssay AID588621 (Sanford-Burnham Center for Chemical Genomics, 2011).
Out of some 360,000 compounds screened, about 890 (0.25%) were called active. The list comes from a sample in which actives are over-represented; it also holds similar structures and randomly drawn compounds. A number with no mark means an inactive call.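 The calls were made as follows: active = inhibition at 20 µM, scaled per plate between control wells, above about 37% (limit read from the data); inactive = the rest.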

The compounds below were run against Tyrosine-protein phosphatase non-receptor type 5 (Homo sapiens) (UniProt P54829) (assay: inhibition of human PTPN5 enzyme activity – biochemical, fluorescence intensity, uHTS, primary screen (AID 588621;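 also: 0% = DMSO with enzyme and substrate and 100% = substrate only without enzyme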)). Settings: recombinant STEP, OMFP fluorogenic substrate, at 20 µM, active compounds read high.
Tyrosine-protein phosphatase non-receptor type 5 (Homo sapiens), sequence (P54829 whole entry, looked up): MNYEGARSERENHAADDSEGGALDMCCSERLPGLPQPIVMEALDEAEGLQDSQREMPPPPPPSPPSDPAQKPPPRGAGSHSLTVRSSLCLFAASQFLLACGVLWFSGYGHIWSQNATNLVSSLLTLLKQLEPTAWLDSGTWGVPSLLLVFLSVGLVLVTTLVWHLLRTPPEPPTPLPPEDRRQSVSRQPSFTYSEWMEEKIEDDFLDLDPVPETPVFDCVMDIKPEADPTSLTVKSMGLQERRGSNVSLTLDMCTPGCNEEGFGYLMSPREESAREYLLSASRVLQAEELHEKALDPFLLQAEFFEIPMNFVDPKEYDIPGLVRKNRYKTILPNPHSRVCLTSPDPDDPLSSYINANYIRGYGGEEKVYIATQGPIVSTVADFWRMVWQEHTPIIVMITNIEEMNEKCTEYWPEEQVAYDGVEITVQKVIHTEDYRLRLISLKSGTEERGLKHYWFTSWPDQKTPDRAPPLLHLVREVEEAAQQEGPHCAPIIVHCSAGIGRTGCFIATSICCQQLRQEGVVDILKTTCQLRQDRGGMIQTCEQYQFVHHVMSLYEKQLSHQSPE
Procedure, shortened: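 System: STEP phosphatase, cell-free reaction; Buffer or medium: Bis-Tris pH 6.0 buffer with DTT, detergent; Incubation: 20 min at room temperature, dark; Measured by: fluorescence, 480/540 nm.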

| Compound | inhibition |
| --- | --- |
| C=CC1=C(C(=O)O)N2C(=O)[C@@H](NC(=O)/C(=N\OCC(=O)O)c3csc(N)n3)[C@H]2SC1 | 85.4% (active) |
| CC1CCN(C(=O)CN(c2ccc(Oc3ccccc3)cc2)S(C)(=O)=O)CC1 | 2.5% |
| CCOC(=O)CCc1c(C)c2ccc(OCc3nn[nH]n3)c(C)c2oc1=O | 2.9% |
| O=S1(=O)CSCS(=O)(=O)C1 | 2.4% |
| Nc1nonc1-n1nnc(C(=O)N/N=C/C2CCCCC2)c1-c1ccccc1 | -0.5% |
| C/C=C/C(=O)Nc1ccc(N2CCN(c3ccc(C(F)(F)F)cn3)CC2)nc1 | 78.9% (active) |
| Cc1noc(C)c1CCC(=O)N1CCCC(CO)(Cc2ccccc2)C1 (stereo not given) | -1.7% |
| COc1ccc(Cc2cc(-c3ccc(F)cc3)n[nH]c2=O)cc1 | 1.1% |
| CCc1c(C)sc(NC(=O)OC)c1C(=O)N1CCOCC1 | 10.1% |
| CCOc1ccc(NC(=O)c2ccc(NC(=O)CN3C(=O)C(=O)N(CC(C)C)C3=O)cc2)cc1 | -3.1% |
| O=C(CCSCCc1ccccn1)Nc1nccs1 | -2.2% |
| O=C(NN=Cc1ccccc1O)NN=Cc1ccccc1O | 59.1% (active) |
| Cc1nnsc1C(=O)NCc1c(F)cccc1Cl | -0.5% |
| CC(=NNC(=S)N1CCCCCC1)c1ccccn1 | 54.5% (active) |
| Cc1ccc(SCC2=NNC(=O)C2)cc1 | 0.5% |
| CCCCN(C)Cc1c(C)[nH]c2ccc(Cl)cc2c1=O | -4.1% |
| CCc1ccc(C(=O)CSc2nnc(C)c(=O)[nH]2)cc1 | -1% |
| O=C(Nc1cccnc1)c1ccc(Cl)cc1[N+](=O)[O-] | 0.9% |
| O=C(COC(=O)Cc1ccc(Br)cc1)Nc1c(F)c(F)c(F)c(F)c1F | -0.2% |
| Cc1cccc(OCC(=O)NCCNC(=O)c2cccnc2)c1 | 0.6% |
| CC(C)C(O)C1CCN(Cc2nc(Cc3ccccc3Cl)no2)CC1 (stereo not given) | -0.6% |
| O=C(CSC(=S)N1CCCCC1)c1c(F)cccc1F | 87.8% (active) |
| CCCCC[C@@H]1C=C(C(=O)O)[C@H](c2ccc(C#N)cc2)N1S(=O)(=O)c1ccc(C)cc1 | -1.7% |
| CCCCSCCCNC(=O)C1CCC(CNS(=O)(=O)c2ccc(NC(C)=O)cc2)CC1 (stereo not given) | 1% |

| Compound | inhibition |
| --- | --- |
| CCOC(=O)C/C(C)=N\Nc1ccc([N+](=O)[O-])cc1[N+](=O)[O-] | 2.8% |
| O=C(N/N=C\c1cccc(Br)c1)c1ccccc1-n1cccc1 | -2.3% |
| CCCCC(=O)Nc1nc(C)c(-c2csc(Nc3ccc(Cl)cc3)n2)s1 | -1.7% |
| O=C(OCC(=O)N1CCCC1)c1ccc(Cl)nc1 | -2.6% |
| COC(=O)C1=C(C)NC(=S)NC1c1ccc(OCC(=O)N2CC(C)OC(C)C2)c(OC)c1 (stereo not given) | -3.9% |
| C/C(=N\OC(=O)c1ccccc1)c1c(C)nc2cc(C)ccn12 | -1.4% |
| O=C(N/N=C/c1ccccc1O)/C(=C/c1ccccc1)CCO | 0.4% |
| Cc1c(C#N)c2ncn(CC#N)c(=O)c2n1-c1ccccc1 | -3.8% |
| CC(=O)c1ccc(NC(=O)CSC(=S)N2CCCC2)cc1 | 0.8% |
| O=C(NCc1ccco1)C1CCCN(S(=O)(=O)c2ccccc2)C1 (stereo not given) | 2.1% |
| Nc1c(Cl)cc(-c2csc(N3CCCC3c3nc4cc(Cl)c(Cl)cc4n3CCOCCO)n2)cc1Cl (stereo not given) | 36.9% (active) |
| C/C(O)=C\c1nc(=O)c2c(C)cc(C)nc2n1-c1ccccc1 | 1.8% |
| O=C1c2ccccc2C(=O)N1CCC(O)C[N+](=O)[O-] (stereo not given) | 3.3% |
| CCCS(=O)(=O)N1CCN=C1SCc1cccc(F)c1 | 0.3% |
| Nc1ccccc1/C=N\N=C/c1ccccc1N | -2.4% |
| Cc1cc(-c2nnc(SCC(=O)Nc3ccc(F)cc3)n2N)n[nH]1 | -1.1% |
| Cc1ccc(S(=O)(=O)N2CCN(C(=O)CCC(=O)NC3CCCc4ccccc43)CC2)cc1 (stereo not given) | -4.5% |
| O=C(CS(=O)(=O)Cc1ccccc1)Nc1cccnc1 | -1.4% |
| N#Cc1c(-c2cccs2)nc(SCC(=O)c2ccc(Br)cc2)[nH]c1=O | 78.8% (active) |
| CCCS(=O)(=O)N1CCCC(C(=O)NCc2ccco2)C1 (stereo not given) | 53.8% (active) |
| C/C(=N\Nc1ccccc1)c1cccs1 | -1.1% |
| O=C(COC(=O)c1cc([N+](=O)[O-])ccc1NCc1ccccc1)NC1CCCCC1 | 0.9% |
| CCc1cccc(C)c1N(C(=O)Cn1c(CO)nc2ccccc21)C(C)COC (stereo not given) | -4.3% |
| Cc1cc(C)cc(C(=O)OCC(=O)NCCNC(=O)COC(=O)c2cc(C)cc(C)c2)c1 | 1% |

| Compound | inhibition |
| --- | --- |
| CSCCC(NC(=O)COc1ccccc1)C(=O)N(C)CC(=O)Nc1ccc(C)cc1 (stereo not given) | -3.9% |
| CC(C)(C)NC(=O)CSC(=Nc1ccccc1F)NC#N | -0.7% |
| CCc1ccc(NC(=O)CS(=O)CC(=O)N2CCN(c3ccccc3F)CC2)cc1 (stereo not given) | 2.2% |
| CCCc1nc(-c2cc3cc(C)ccc3[nH]c2=O)no1 | 3.2% |
| CC(O)C(NS(=O)(=O)c1ccc(Cl)cc1)C(=O)OCc1cc([N+](=O)[O-])cc2c1OCOC2 (stereo not given) | -3.7% |
| Cc1ccc(OCC(=O)NCCCNC(=O)c2cccnc2)cc1C | 2.8% |
| CCNC(=O)C1CCCN(C(=O)c2cc(F)ccc2C)CC1 (stereo not given) | 1% |
| CCCCNC1(C#N)CCN(Cc2ccccc2)CC1 | -2.5% |
| O=C(N/N=C/c1cccc(Br)c1)c1ccc(N2CCCC2=O)cc1 | 94.9% (active) |
| O=C(COc1ccccc1F)NNC(=O)c1ccc(N2CCCCC2)c([N+](=O)[O-])c1 | 0.7% |
| C[C@H]1CN([C@@H](C)CO)C(=O)Cc2cc(NS(C)(=O)=O)ccc2O[C@@H]1CN(C)CC1CC1 | 1.2% |
| Cc1ccccc1NC(=O)C(C)OC(=O)CCC(=O)N(CC(C)C)c1c(N)n(CC(C)C)c(=O)[nH]c1=O (stereo not given) | -1.1% |
| COc1cccc(/C=C/C(=O)OCC(=O)N2CCCc3ccccc32)c1 | -1.7% |
| CCOc1nnc(C)c2c(C)n(-c3cccc(Cl)c3)nc12 | -2.6% |
| COc1cccc(COC(=O)C2CCN(S(=O)(=O)c3cccs3)CC2)c1OC | 1.4% |
| C/C(=N\Nc1ccc(S(N)(=O)=O)cc1[N+](=O)[O-])c1cccs1 | 97.5% (active) |
| Cc1ccnc(N2CCN(C(=O)CSc3nc4ccccc4nc3N3CCCCC3)CC2)c1 | 7.7% |
| CCN(CC)CCn1cnc2c1c(=O)n(CCOC(=O)c1cc(OC)c(OC)c(OC)c1)c(=O)n2C | -2.8% |
| S=C(Nc1ccc2c(c1)OCO2)N1CCCC1 | -3.3% |
| Cc1cc(F)ccc1S(=O)(=O)Nc1ccc(C(=O)N(C)Cc2ccco2)cc1 | 2.5% |
| CC1C(=O)NC(=O)C1c1ccccc1 (stereo not given) | -2% |
| Cc1ccc2nc(-c3ccc(NC(=O)c4cccnc4)cc3)oc2c1 | 0.4% |
| COc1ccccc1NC(=O)C(C)OC(=O)CC1CCCC1 (stereo not given) | -2.3% |
| Cn1c2ccccc2c(=O)c2c(=O)n(Cc3ccco3)c(COc3ccccc3)nc21 | 70.7% (active) |

| Compound | inhibition |
| --- | --- |
| O=C(Nc1cccnc1)c1cc2cc(Br)ccc2oc1=O | 86.4% (active) |
| OCc1n[nH]c(CO)n1 | -3.3% |
| C[C@H](CO)N1C[C@H](C)[C@H](CN(C)C(=O)c2ccncc2)OCc2ccccc2-c2c(n(C)c3ccccc23)C1=O | 1.4% |
| Cc1cc(Cl)ccc1NC(=S)N1CCC(C(N)=O)(N2CCCCC2)CC1 | -1.3% |
| Cc1ccccc1CC1(CO)CCCN(C(=O)c2cc(-c3ccccc3)no2)C1 (stereo not given) | 120% (active) |
| C=CCc1ccccc1OCC(O)CN1CCN(CCO)CC1 (stereo not given) | -0.9% |
| CCCCNC(=O)c1c[nH]c2ccc(S(=O)(=O)Nc3ccc(OCC)cc3)cc2c1=O | 4.4% |
| Cc1[nH]c2ccccc2c1C(=O)C(=O)NCc1nnnn1-c1cccc(F)c1 | 0.6% |
| CCc1ccccc1NC(=O)CN1CCN(C(=O)c2cc(C3CC3)nn2-c2ccccc2)CC1 | -3.2% |
| CN(C)c1ccc(CNC23CN4CN(CN(C4)C2)C3)cc1 | -4.8% |
| COCCCNC(=O)[C@H]1N2C(=O)c3ccccc3C2SC1(C)C (stereo not given in full) | 0.9% |
| O=c1ccc2c(-c3ccccc3S(=O)(=O)O)c3ccc(O)c(O)c3oc-2c1O | 96.8% (active) |
| COc1ccc(S(=O)(=O)NC(C)C(=O)NCc2ccncc2)cc1Cl (stereo not given) | -1.3% |
| CCOc1ccc(NC(=S)N2CCCCCC2)cc1 | -2.3% |
| Cc1ccc(NC2=C(Cl)C(=O)OC2OC(=O)c2ccccc2C)cc1 (stereo not given) | -1.2% |
| Cc1ccc(-n2c(N)c(C(=O)N3CCOCC3)sc2=S)c(C)c1 | 5.2% |
| Oc1ccccc1C=NC1CCCCC1N=Cc1ccccc1O (stereo not given) | 2.7% |
| CCOc1ccc(C(=O)NCC(=O)N2CCN(c3ccc(C(F)(F)F)cn3)CC2)cc1 | -0.1% |
| CCN1CCc2nc(NC(=O)c3cc(F)c(F)cc3Cl)sc2C1 | -1.5% |
| Cc1ccc(OCC(=O)Nc2ccc(-c3nc4ncccc4o3)cc2)cc1 | 54.1% (active) |
| O=C(Nc1ccc(N2CCCC2=O)cc1)c1cncc(Br)c1 | -0.3% |
| Cc1ccc(-n2c(C)nnc2SCC(=O)NC2CC2)cc1 | 0.1% |
| CC(C)Cc1ccc(C(C)C(=N)N)cc1 (stereo not given) | -2% |
